Test results published in ChEMBL document CHEMBL5303300, “EUbOPEN Chemogenomics Library - Multiplex” (2023).
Where “and” joins values, the source holds several entries; their conditions need not be identical. Identical values can stand only once.

How the values were obtained:
[1] = tested on: Fibroblast; assay: Multiplex assay against human fibroblast; assay type: toxicity, cell-based; conditions: number of replicates 2
How it was run: (§1)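 Tubulin, mitochondrial-mass and membrane-permeability phenotypes are per cents of healthy-nucleus cells. Cells were gated by CellPathfinder machine learning into Hoechst high-intensity objects or normal cells, normal cells into healthy, pyknosed or fragmented nuclei, and pyknosed cells into mitotic or apoptotic. Before that, live cells stained at seeding with Hoechst33342, BioTracker Green Microtubule Cytoskeleton Dye, MitoTracker Red and Annexin V Alexa Fluor 680 were imaged on a CQ1 microscope at 37°C and 5% CO2 after compound addition.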

[2] = tested on: HEK-293T; assay: Multiplex assay against HEK293T; assay type: toxicity, cell-based; conditions: human, number of replicates 2; how it was run: as §1
[3] = 12 h, 1 µM, compound concentration 1 uM
[4] = 12 h, 10 µM, compound concentration 10 uM
[5] = 24 h, 1 µM, compound concentration 1 uM
[6] = 24 h, 10 µM, compound concentration 10 uM
[7] = 48 h, 1 µM, compound concentration 1 uM
[8] = 48 h, 10 µM, compound concentration 10 uM

For `O=C1Nc2ccc(C(=O)c3ccco3)cc2C1=Cc1cc(Cl)c(O)c(Cl)c1` [GW406108X], the “Population Apoptotic (%)” value [1, 3] was 28% and 31%, the “Population Fragmented Nuclei (%)” value [1, 3] was 8% and 6% and the “Population Healthy Nuclei (%)” value [1, 3] was 65% and 68%. For the same compound, the “Population Hoechst High Intensity Objects (%)” value [1, 3] was 0%, the “Population Membrane Permeable-Phenotype (%)” value [1, 3] was 6% and the “Population Mitochondria Different-Phenotype (%)” value [1, 3] was 1%. The “Population Mitotic Cells (%)” value [1, 3] was 71% and 68%, the “Population Normal (%)” value [1, 3] was 99% and 100% and the “Population Pyknosed Nuclei (%)” value [1, 3] was 25% and 24%. For the same compound, the “Population Tubulin-Different-Phenotype (%)” value [1, 3] was 16% and 8%, the “Total Cell Count” value [1, 3] was 224 and 230 and the “Population Apoptotic (%)” value [1, 4] was 44% and 41%. For the same compound, the “Population Fragmented Nuclei (%)” value [1, 4] was 8% and 11%, the “Population Healthy Nuclei (%)” value [1, 4] was 69% and 67% and the “Population Hoechst High Intensity Objects (%)” value [1, 4] was 0% and 2%. The “Population Membrane Permeable-Phenotype (%)” value [1, 4] was 6% and 5%, the “Population Mitochondria Different-Phenotype (%)” value [1, 4] was 0% and 2% and the “Population Mitotic Cells (%)” value [1, 4] was 55% and 58%. For the same compound, the “Population Normal (%)” value [1, 4] was 100% and 97%, the “Population Pyknosed Nuclei (%)” value [1, 4] was 21% and 20% and the “Population Tubulin-Different-Phenotype (%)” value [1, 4] was 18% and 14%. The “Total Cell Count” value [1, 4] was 178 and 206, the “Population Apoptotic (%)” value [1, 5] was 46% and 45% and the “Population Fragmented Nuclei (%)” value [1, 5] was 8% and 9%. The “Population Healthy Nuclei (%)” value [1, 5] was 72%, the “Population Hoechst High Intensity Objects (%)” value [1, 5] was 0% and the “Population Membrane Permeable-Phenotype (%)” value [1, 5] was 5% and 4%. The “Population Mitochondria Different-Phenotype (%)” value [1, 5] was 0% and 1%, the “Population Mitotic Cells (%)” value [1, 5] was 53% and 55% and the “Population Normal (%)” value [1, 5] was 100%. The “Population Pyknosed Nuclei (%)” value [1, 5] was 18% and 17%, the “Population Tubulin-Different-Phenotype (%)” value [1, 5] was 15% and 10% and the “Total Cell Count” value [1, 5] was 248 and 224. For the same compound, the “Population Apoptotic (%)” value [1, 6] was 58% and 43%, the “Population Fragmented Nuclei (%)” value [1, 6] was 7% and 17% and the “Population Healthy Nuclei (%)” value [1, 6] was 71% and 54%. The “Population Hoechst High Intensity Objects (%)” value [1, 6] was 0% and 1%, the “Population Membrane Permeable-Phenotype (%)” value [1, 6] was 9% and 10% and the “Population Mitochondria Different-Phenotype (%)” value [1, 6] was 1%. For the same compound, the “Population Mitotic Cells (%)” value [1, 6] was 41% and 56%, the “Population Normal (%)” value [1, 6] was 100% and 98% and the “Population Pyknosed Nuclei (%)” value [1, 6] was 21% and 28%. For the same compound, the “Population Tubulin-Different-Phenotype (%)” value [1, 6] was 27% and 23%, the “Total Cell Count” value [1, 6] was 169 and 205 and the “Population Apoptotic (%)” value [1, 7] was 70% and 55%. The “Population Fragmented Nuclei (%)” value [1, 7] was 10% and 9%, the “Population Healthy Nuclei (%)” value [1, 7] was 76% and 77% and the “Population Hoechst High Intensity Objects (%)” value [1, 7] was 0%. The “Population Membrane Permeable-Phenotype (%)” value [1, 7] was 9% and 3%, the “Population Mitochondria Different-Phenotype (%)” value [1, 7] was 0% and the “Population Mitotic Cells (%)” value [1, 7] was 29% and 44%. The “Population Normal (%)” value [1, 7] was 100%, the “Population Pyknosed Nuclei (%)” value [1, 7] was 12% and the “Population Tubulin-Different-Phenotype (%)” value [1, 7] was 15% and 5%. The “Total Cell Count” value [1, 7] was 242 and 224, the “Population Apoptotic (%)” value [1, 8] was 61% and 68% and the “Population Fragmented Nuclei (%)” value [1, 8] was 11% and 16%. For the same compound, the “Population Healthy Nuclei (%)” value [1, 8] was 66% and 56%, the “Population Hoechst High Intensity Objects (%)” value [1, 8] was 0% and 1% and the “Population Membrane Permeable-Phenotype (%)” value [1, 8] was 12% and 10%. The “Population Mitochondria Different-Phenotype (%)” value [1, 8] was 0% and 1%, the “Population Mitotic Cells (%)” value [1, 8] was 38% and 31% and the “Population Normal (%)” value [1, 8] was 100% and 98%. The “Population Pyknosed Nuclei (%)” value [1, 8] was 22% and 26%, the “Population Tubulin-Different-Phenotype (%)” value [1, 8] was 36% and 31% and the “Total Cell Count” value [1, 8] was 163 and 205. The “Population Apoptotic (%)” value [2, 3] was 52% and 54%, the “Population Fragmented Nuclei (%)” value [2, 3] was 4% and 3% and the “Population Healthy Nuclei (%)” value [2, 3] was 83% and 81%. The “Population Hoechst High Intensity Objects (%)” value [2, 3] was 9%, the “Population Membrane Permeable-Phenotype (%)” value [2, 3] was 2% and 1% and the “Population Mitochondria Different-Phenotype (%)” value [2, 3] was 18% and 17%. The “Population Mitotic Cells (%)” value [2, 3] was 47% and 45%, the “Population Normal (%)” value [2, 3] was 90% and the “Population Pyknosed Nuclei (%)” value [2, 3] was 11% and 14%. The “Population Tubulin-Different-Phenotype (%)” value [2, 3] was 49% and 42%, the “Total Cell Count” value [2, 3] was 695 and 619 and the “Population Apoptotic (%)” value [2, 4] was 53% and 61%. The “Population Fragmented Nuclei (%)” value [2, 4] was 4% and 3%, the “Population Healthy Nuclei (%)” value [2, 4] was 82% and 85% and the “Population Hoechst High Intensity Objects (%)” value [2, 4] was 7% and 9%. For the same compound, the “Population Membrane Permeable-Phenotype (%)” value [2, 4] was 2% and 1%, the “Population Mitochondria Different-Phenotype (%)” value [2, 4] was 19% and the “Population Mitotic Cells (%)” value [2, 4] was 46% and 38%. The “Population Normal (%)” value [2, 4] was 92% and 90%, the “Population Pyknosed Nuclei (%)” value [2, 4] was 13% and 10% and the “Population Tubulin-Different-Phenotype (%)” value [2, 4] was 67%. For the same compound, the “Total Cell Count” value [2, 4] was 686 and 661, the “Population Apoptotic (%)” value [2, 5] was 55% and 53% and the “Population Fragmented Nuclei (%)” value [2, 5] was 7%. The “Population Healthy Nuclei (%)” value [2, 5] was 85% and 82%, the “Population Hoechst High Intensity Objects (%)” value [2, 5] was 9% and the “Population Membrane Permeable-Phenotype (%)” value [2, 5] was 2% and 1%. For the same compound, the “Population Mitochondria Different-Phenotype (%)” value [2, 5] was 4% and 5%.
